# Laboratory results as given in ChEMBL document CHEMBL1811908, “Design of HIV-1 integrase inhibitors targeting the catalytic domain as well as its interaction with LEDGF/p75: a scaffold hopping approach using salicylate and catechol groups” (Bioorg Med Chem, 2011).
# Tests used:
# [1] = biological target: T1, Human immunodeficiency virus type 1 integrase (Human immunodeficiency virus 1, UniProt Q7ZJM1); experiment: Inhibition of wild-type HIV1 integrase 3'-processing activity using [32P]-5'-end-labeled 5'-GTGTGGAAAATCTCTAGCAGT-3' as substrate after 1 hr
# T1 sequence (Q7ZJM1 whole entry): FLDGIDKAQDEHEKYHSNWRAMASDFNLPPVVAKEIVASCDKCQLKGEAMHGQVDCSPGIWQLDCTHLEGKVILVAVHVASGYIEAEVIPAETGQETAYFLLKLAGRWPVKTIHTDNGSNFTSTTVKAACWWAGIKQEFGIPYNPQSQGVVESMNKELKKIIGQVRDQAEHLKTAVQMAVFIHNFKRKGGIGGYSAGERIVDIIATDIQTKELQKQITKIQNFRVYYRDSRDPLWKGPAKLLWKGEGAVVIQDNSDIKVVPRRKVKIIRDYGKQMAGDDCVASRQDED
# [2] = biological target: T1, Human immunodeficiency virus type 1 integrase; experiment: Inhibition of wild-type HIV1 integrase strand transfer activity using [32P]-5'-end-labeled 5'-GTGTGGAAAATCTCTAGCAGT-3' as substrate after 1 hr
# [3] = (§1) Cytotoxicity against human NCI-H630 cells after 72 hrs by MTT assay; assay type: cell-based; details: NCI-H630 cells
# Outline: (§2)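 H630 colon cancer cells seeded, attached overnight, then continuously exposed to compound (DMSO stocks) for 72 h. MTT added to 0.5 mg/mL final, 4 h at 37°C; supernatant removed, DMSO added, absorbance read at 570 nm. IC50 taken from plot of log concentration versus percentage of cells killed.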
# [4] = Inhibition of HIV1 His6-tagged integrase-LEDGF/p75 interaction after 30 mins by AlphaScreen assay
# Outline: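 His6-tagged IN (300 nM final) preincubated with compound (0.1–100 μM) 30 min at 4°C in 25 mM Tris-HCl pH 7.4, 150 mM NaCl, 1 mM MgCl2, 0.01% Tween-20, 0.1% BSA; 100 nM Flag-LEDGF/p75 added, 1 h at 4°C. Ni-chelate acceptor and anti-Flag donor beads (20 μg/ml each) added, 1 h at 30°C; AlphaScreen emission read.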
# NCI-H630 = experiment: as §1; assay type: cell-based; details: nci-h630, 72 h
# Outline: as §2
SMILES,IC50 [1] [µM],IC50 [2] [µM],CC50 at 72 h [3] [µM],IC50 [4] [µM],CC50 (NCI-H630) [µM]
O=C(O)c1cccc(OCc2ccc3ccccc3c2)c1O,> 100,140,> 40,–,–
O=C(O)c1cccc(OCc2ccc(F)cc2)c1O,> 100,> 100,> 40,–,–
O=C(NCc1cccs1)c1cc(S(=O)(=O)N2CCCCC2)cc(O)c1O,> 100,44,> 40,> 50,–
O=C(NCc1ccc(F)cc1)c1cccc(OCc2ccccc2)c1O,> 333,111,> 40,–,–
CC(C)(C)NS(=O)(=O)c1cc(O)c(O)c(C(=O)NCc2ccc(F)cc2)c1,70,8,> 10,100,–
Nc1cccc(C(=O)NCc2ccco2)c1O,> 100,> 100,> 25,51,–
O=C(NO)c1c(O)cccc1OCc1ccc(F)cc1,> 100,97,–,–,–
O=C(O)c1c(O)cccc1OCc1ccc2ccccc2c1,> 100,186,> 40,–,–
CNC(=O)c1cc(F)ccc1CNC(=O)c1cccc(O)c1O,> 100,100,> 40,> 100,–
O=C(O)c1cc(OCc2ccc(F)cc2)ccc1O,> 100,> 100,> 40,–,–
CNC(=O)Cc1ccccc1CNC(=O)c1cccc(O)c1O,> 100,56,> 40,> 100,–
O=C(NC1CCNCC1)c1cccc(O)c1O,> 100,> 100,> 10,> 100,–
N#Cc1cc(O)c(O)c(C(=O)NCc2ccc(F)cc2)c1,75,22,> 10,–,–
O=C(NO)c1cc(OCc2ccc(F)cc2)ccc1O,> 100,85,–,–,–
O=C(NCc1ccc(F)c(F)c1)c1cccc(O)c1O,> 100,23,> 40,56,–
O=C(NCc1cccc2ccccc12)c1cccc(O)c1O,> 100,26,–,34,21
CC(=O)Nc1cc(O)c(O)c(C(=O)NCc2ccc(F)cc2)c1,55,14,< 10,> 100,–
O=C(NC1CCCCC1)c1cccc(O)c1O,> 100,> 100,> 40,> 100,–
O=C(NCC1CCCCC1)c1cc(S(=O)(=O)N2CCCCC2)cc(O)c1O,53,19,> 40,8,–
O=C(O)c1cccc(OCc2ccccc2)c1O,> 100,> 100,> 40,–,–
CS(=O)(=O)Nc1cc(O)c(O)c(C(=O)NCc2ccc(F)cc2)c1,> 100,34,–,100,–

SMILES,IC50 [1] [µM],IC50 [2] [µM],CC50 at 72 h [3] [µM],IC50 [4] [µM],CC50 (NCI-H630) [µM]
CNS(=O)(=O)c1cc(O)c(O)c(C(=O)NCc2ccc(F)cc2)c1,> 100,44,> 40,> 100,–
O=C(Nc1ccc2[nH]ccc2c1)c1cccc(O)c1O,> 100,58,> 40,88,–
O=C(NCCc1c[nH]c2ccccc12)c1cccc(O)c1O,100,100,–,63,15
O=C(NCc1ccco1)c1cc(S(=O)(=O)N2CCCCC2)cc(O)c1O,> 100,13,–,> 100,33
COc1cc(S(=O)(=O)N2CCCCC2)cc(C(=O)NCc2ccco2)c1O,> 100,> 100,> 25,13,–
O=C(NCc1ccco1)c1cccc(O)c1O,90,15,> 40,89,–
O=C(NO)c1cccc(OCc2ccc(F)cc2)c1O,> 100,> 100,–,–,–
CN(C)Cc1ccc(C(=O)NCc2ccco2)c(O)c1O,> 100,39,–,> 50,7
O=C(NCc1cccs1)c1cccc(O)c1O,83,12,> 40,95,–
O=C(O)c1c(O)cccc1OCc1ccc(F)cc1,> 100,> 100,> 40,–,–
O=C(NO)c1ccc(OCc2ccc(F)cc2)cc1O,> 100,100,–,–,–
CN(C)Cc1ccc(C(=O)NCc2ccc(F)cc2)c(O)c1O,> 100,20,> 10,> 50,–
O=C(NCc1ccc(-c2cccs2)cc1)c1cccc(O)c1O,> 100,21,–,> 100,15
O=C(O)c1cc(OCc2ccccc2)ccc1O,> 100,> 100,> 40,–,–
O=C(NCc1ccc(F)cc1)c1cc(S(=O)(=O)N2CCCCC2)cc(O)c1O,200,5,–,–,13
O=C(O)c1ccc(OCc2ccccc2)cc1O,> 100,> 100,> 40,–,–
O=C(NCc1ccc(F)cc1)c1cccc(O)c1O,100,35,> 40,> 100,–
O=C(NCc1ccc2[nH]ccc2c1)c1cccc(O)c1O,–,–,> 40,45,–
O=C(NCC1CCCCC1)c1cccc(O)c1O,> 100,18,–,> 100,21
O=C(NCc1ccc(C(F)(F)F)cc1)c1cc(S(=O)(=O)N2CCCCC2)cc(O)c1O,89,11,–,> 100,31
O=C(O)c1ccc(OCc2ccc(F)cc2)cc1O,> 100,> 100,> 40,–,–
